# Test results: ChEMBL document CHEMBL1255434, “Heat stress cognate 70 host protein as a potential drug target against drug resistance in hepatitis B virus” (Antimicrob Agents Chemother, 2010)
# Activity calls are given as the source filed them. No cut-off for these calls is given here.
# Experiments:
# Hepatitis B virus [1] = assay: Antiviral activity against Hepatitis B virus infected in human HepG2(2.2.15) cells assessed as decrease in intracellular viral DNA level at 5.9 uM after 72 hrs by RT-PCR analysis; format: functional, organism-based
# Summary of the method: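 HepG2.2.15 cells were treated at 5.9, 23.6, 94.5 and 378 μM and 1.51 mM for 72 h. Intracellular HBV DNA was measured by real-time PCR, with Hsc70 mRNA by RT-PCR in parallel. Amounts were expressed relative to untreated cells, set as 1. Dot blot was used as confirmation. Means and SD.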
# [2] = Decrease in HscA70-mRNA expression in Hepatitis B virus infected in human HepG2(2.2.15) cells at 5.9 uM after 24-36 hrs by RT-PCR analysis; format: functional, cell-based
# [3] = Half life in human blood; format: ADME, tissue-based
# [4] = Cytotoxicity against human HepG2(2.2.15) cells assessed as cell survival at 113 uM continuous exposure measured after 7 months; settings: hepg2 2.2.15, 5113.5 h
# Hepatitis B virus [5] = assay: Antiviral activity against Hepatitis B virus infected in human HepG2(2.2.15) cells assessed as reduction in viral DNA level at 113 uM continuous exposure measured after 7 months by RT-PCR analysis
# [6] = Decrease in Hsc70-protein expression in Hepatitis B virus infected in human HepG2(2.2.15) cells at 1.51 mM after 24 hrs by Western blot analysis; format: functional, cell-based
# Summary of the method: (§1)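 HepG2.2.15 cells treated 24 h at 0.4 mg/ml (1.51 mM). Western blot: RIPA lysates with PMSF and protease inhibitors, SDS-PAGE, PVDF, 5% milk/TBST block 1 h at 37°C, mouse anti-Hsc70 monoclonal, HRP secondary, ECL. Flow cytometry: rabbit anti-Hsc70 with Cy5-labelled anti-rabbit secondary. Five experiments per assay.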
# Hepatitis B virus [7] = assay: Antiviral activity against Hepatitis B virus infected in human HepG2(2.2.15) cells assessed as reduction in viral DNA level at 113 uM continuous exposure measured after 2 months by RT-PCR analysis
# Hepatitis B virus [8] = assay: Antiviral activity against Hepatitis B virus infected in human HepG2(2.2.15) cells assessed as reduction in genomic viral DNA at 23.6 uM to 1.51 mM after 24 hrs by RT-PCR analysis; format: functional; design: scale not given: the % may be the effect or the level left
# [9] = Decrease in HscA4-mRNA expression in Hepatitis B virus infected in human HepG2(2.2.15) cells at 1.51 mM after 24 hrs by RT-PCR analysis; format: functional, cell-based
# Summary of the method: (§2)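 HepG2.2.15 cells at 0.4 mg/ml (1.51 mM). HspA4 and Hsp90 mRNA measured as host reference genes by one-step SYBR Green qRT-PCR, alongside Hsc70 mRNA and HBV DNA.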
# [10] = Therapeutic index, ratio of CC50 for human sHepG2(2.2.15) cells to IC50 for Hepatitis B virus; format: cell-based; settings: HepG2 2.2.15 cells
# Summary of the method: (§3)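 CC50 from MTT assay in HepG2.2.15 cells. Therapeutic ratio taken as CC50 over the anti-HBV EC50 from the 72 h dose-response measuring intracellular HBV DNA by real-time PCR.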
# [11] = Cytotoxicity against human HepG2(2.2.15) cells assessed as cell survival at 113 uM continuous exposure measured after 2 months; settings: hepg2 2.2.15, 1461 h
# Hepatitis B virus [12] = assay: Antiviral activity against Hepatitis B virus infected in human HepG2(2.2.15) cells assessed as decrease in supernatant viral DNA level at 1.51 mM after 36 hrs by RT-PCR analysis; format: functional; design: scale not given: the % may be the effect or the level left
# Hepatitis B virus [13] = assay: Antiviral activity against Hepatitis B virus infected in human HepG2(2.2.15) cells assessed as decrease in intracellular viral DNA level at 113 uM after 72 hrs by RT-PCR analysis in presence of adefovir; format: functional, organism-based
# Summary of the method: (§4)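 HepG2.2.15 cells (HBV genome-transfected, MEM + 10% FBS) treated 72 h with drug alone or in two-drug combination. Entecavir 0.6 μg/ml (2.16 μM), adefovir 3 μg/ml (5.9 μM), lamivudine 3 μg/ml (13 μM), oxymatrine 30 μg/ml (113 μM). Intracellular HBV DNA by SYBR Green real-time PCR, relative to untreated. Experiment repeated twice; means and SD, Student's t test.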
# Hepatitis B virus [14] = assay: Antiviral activity against adefovir-resistant Hepatitis B virus infected in human Huh-7 cells assessed as suppression of viral replication at 1.51 mM after 24 hrs by RT-PCR analysis; format: functional; settings: Huh-7, 24 h
# Summary of the method: (§5)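 Huh-7 cells (10^5/well) were plated and incubated overnight. They were then transfected for 24 h with pcDNA3.1 carrying one HBV strain: Lamr (rtL180M+rtM204V), Advr (rtA181V+rtN236T) or Etvr (rtL180M+rtM204V+rtS202G). Medium was replaced with fresh medium containing 0.4 mg/ml (1.51 mM) for 24 h. Intracellular HBV DNA replicative intermediates were quantified by real-time PCR against untreated controls. Performed twice.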
# Hepatitis B virus [15] = assay: Antiviral activity against Hepatitis B virus infected in human HepG2(2.2.15) cells assessed as reduction in viral DNA level by RT-PCR analysis; format: functional, organism-based
# [16] = Decrease in Hsc70- mRNA expression in Hepatitis B virus infected in human HepG2(2.2.15) cells at 1.51 mM by RT-PCR analysis; format: functional, cell-based; settings: TDE = time-dependent effect
# [17] = Decrease in Hsc70- mRNA expression in Hepatitis B virus infected in human HepG2(2.2.15) cells at 1.51 mM after 72 hrs by RT-PCR analysis; format: functional, cell-based
# Summary of the method: (§6)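 Dose-response in HepG2.2.15 cells: 5.9, 23.6, 94.5 and 378 μM and 1.51 mM for 72 h. Hsc70 mRNA by qRT-PCR and intracellular HBV DNA by real-time PCR, each expressed relative to untreated cells (=1). HBV DNA also checked by dot blot. EC50 from this curve.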
# HepG2 2.2.15 = assay: Reduction in Hsc70 mRNA half-life in Hepatitis B virus infected in human HepG2(2.2.15) cells at 1.51 mM after 24 hrs by RT-PCR analysis; format: functional; settings: HepG2 2.2.15, 24 h
# Summary of the method: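 HepG2.2.15 cells treated or not with 0.4 mg/ml (1.51 mM) for 24 h, then actinomycin D 5 μg/ml added to block transcription. RNA harvested at intervals; Hsc70 mRNA by real-time RT-PCR, normalized to GAPDH. Percent remaining plotted against time to estimate T1/2. Repeated twice.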
# [18] = Cytotoxicity against human HepG2(2.2.15) cells assessed as cell growth at 1.51 mM after 36 hrs; format: cell-based; settings: hepg2 2.2.15, 36 h, 1510 µM
# Summary of the method: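 HepG2.2.15 cell growth followed during 36 h exposure to 0.4 mg/ml (1.51 mM), compared with untreated cells; experiment repeated twice.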
# Hepatitis B virus [19] = assay: Antiviral activity against Hepatitis B virus infected in human HepG2(2.2.15) cells assessed as reduction in viral DNA level at 23.6 uM to 1.51 mM after 72 hrs by RT-PCR analysis; format: functional; summary of the method: as §6
# [20] = Decrease in HscA90-mRNA expression in Hepatitis B virus infected in human HepG2(2.2.15) cells at 1.51 mM after 24 hrs by RT-PCR analysis; format: functional, cell-based; summary of the method: as §2
# Hepatitis B virus [21] = assay: Antiviral activity against drug-resistant chronic Hepatitis B virus infected patients assessed as reduction in viral DNA at 0.4 g/day, po for 12 months; format: functional
# Hepatitis B virus [22] = assay: Antiviral activity against entecavir-resistant Hepatitis B virus infected in human Huh-7 cells assessed as suppression of viral replication at 1.51 mM after 24 hrs by RT-PCR analysis; format: functional; settings: Huh-7, 24 h; summary of the method: as §5
# Hepatitis B virus [23] = assay: Antiviral activity against Hepatitis B virus infected in human HepG2(2.2.15) cells assessed as decrease in intracellular viral DNA level at 113 uM after 72 hrs by RT-PCR analysis in presence of entecavir; format: functional, organism-based; summary of the method: as §4
# [24] = Decrease in wild type Luc mRNA expression in human HepG2(2.2.15) cells after 24 hrs by RT-PCR analysis; format: functional, cell-based
# Summary of the method: (§7)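 HepG2.2.15 cells transfected 24 h with luciferase reporter pLuc (pcDNA3.0 backbone), pLuc-3′UTR or pLuc-5′UTR (Hsc70 UTR chimeras). Cells split into two dishes, incubated overnight, then given drug or dilution buffer. Total RNA taken 12 h later; Luc mRNA by real-time RT-PCR. Three experiments; means and SD.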
# Hepatitis B virus [25] = assay: Antiviral activity against Hepatitis B virus infected in human HepG2(2.2.15) cells assessed as reduction in viral DNA replicative intermediates at 23.6 uM to 1.51 mM after 24 hrs by RT-PCR analysis; format: functional
# Hepatitis B virus [26] = assay: Antiviral activity against Hepatitis B virus infected in human HepG2(2.2.15) cells assessed as decrease in intracellular viral DNA level at 113 uM after 72 hrs by RT-PCR analysis; format: functional, organism-based; summary of the method: as §4
# Hepatitis B virus [27] = assay: Antiviral activity against Hepatitis B virus infected in human HepG2(2.2.15) cells assessed as decrease in intracellular viral DNA level at 1.51 mM after 36 hrs by RT-PCR analysis; format: functional; settings: HepG2 2.2.15, 36 h
# Summary of the method: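 HepG2.2.15 cells (HBV full-genome transfected HepG2) in MEM with 10% FBS, exposed to 0.4 mg/ml (1.51 mM) for 36 h. Intracellular DNA (genomic plus HBV) isolated and HBV DNA quantified by SYBR Green real-time PCR. Values were normalised to the untreated-cell mean, set as 1.0. Run 3 times; means and SD.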
# [28] = Decrease in Hsc70-protein expression in Hepatitis B virus infected in human HepG2(2.2.15) cells at 1.51 mM after 24 hrs by flow-cytometric assay; format: functional, cell-based; summary of the method: as §1
# [29] = Decrease in Luc mRNA expression in human sHepG2(2.2.15) cells expressing pLuc-3'UTR […] by RT-PCR analysis; format: functional, cell-based; design: scale not given: the % may be the effect or the level left; settings: HepG2 2.2.15
# Hepatitis B virus [30] = assay: Antiviral activity against Hepatitis B virus infected in human HepG2(2.2.15) cells assessed as reduction in viral mRNA level at 1.51 mM for 12, 24 or 36 hrs by RT-PCR analysis; format: functional, organism-based
# Summary of the method: (§8)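 HepG2.2.15 cells exposed to 0.4 mg/ml (1.51 mM) for 12, 24 or 36 h. Total RNA taken for HBV mRNA by one-step SYBR Green qRT-PCR; intracellular DNA isolated for HBV DNA by real-time PCR. Each value scaled to the mean of untreated cells set as 1.0. Three experiments; means and SD.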
# HepG2 = assay: Decrease in Hsc70- mRNA expression in human liver HepG2 cells at 0.23 to 0.94 mM after 24 hrs by RT-PCR analysis; format: functional, cell-based
# Summary of the method: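 Hsc70 mRNA by one-step SYBR Green qRT-PCR after 24 h treatment at 0.0625 or 0.25 mg/ml (0.23 and 0.94 mM), relative to untreated cells. More than 5 experiments; means and SD.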
# [31] = Decrease in Luc mRNA expression in human sHepG2(2.2.15) cells expressing pLuc-5'UTR after 24 hrs by RT-PCR analysis; format: functional, cell-based; settings: HepG2 2.2.15; summary of the method: as §7
# Hepatitis B virus [32] = assay: Antiviral activity against lamivudine-resistant Hepatitis B virus infected in human Huh-7 cells assessed as suppression of viral replication at 1.51 mM after 24 hrs by RT-PCR analysis; format: functional; settings: Huh-7, 24 h; summary of the method: as §5
# [33] = Cytotoxicity against human HepG2(2.2.15) cells assessed as cell killing by MTT assay; format: cell-based; summary of the method: as §3
# Hepatitis B virus [34] = assay: Antiviral activity against Hepatitis B virus infected in human HepG2(2.2.15) cells assessed as reduction in viral DNA level at 1.51 mM for 12, 24 or 36 hrs by RT-PCR analysis; format: functional, organism-based; summary of the method: as §8
compound,measurement,setting,value
Nc1ncnc2c1ncn2CCOCP(=O)(O)O,Activity,Hepatitis B virus [1],Active
same,Activity,[2],inactive
O=C1CCC[C@@H]2[C@H]3CCC[N+]4([O-])CCC[C@@H](CN12)[C@@H]34 (stereo partly specified) [OXYMATRINE],half-life,[3],2.4 h
same,Activity,[4],Non-toxic
same,Activity,Hepatitis B virus [5],Active
same,Activity,[6],Active
same,Activity,Hepatitis B virus [7],Active
same,Activity,Hepatitis B virus [8],54%
same,Activity,[9],inactive
same,selectivity ratio,[10],> 100
same,Activity,[11],Non-toxic
same,Activity,Hepatitis B virus [12],60%
same,Activity,Hepatitis B virus [13],Active
same,inhibition at 1510 µM,Hepatitis B virus [14],62%
same,EC50,Hepatitis B virus [15],31 µg/mL
same,Activity,[16],tde
same,Activity,[17],inactive
same,inhibition at 1510 µM,HepG2 2.2.15,50%
same,Activity,[18],Non-toxic
same,inhibition (INH),Hepatitis B virus [19],43%
same,Activity,[20],inactive
same,log10cfu,Hepatitis B virus [21],1.5
same,inhibition at 1510 µM,Hepatitis B virus [22],62%
same,Activity,Hepatitis B virus [23],Active
same,Activity,[24],inactive
same,inhibition (INH),Hepatitis B virus [25],75%
same,Activity,Hepatitis B virus [26],Active
same,inhibition at 1510 µM,Hepatitis B virus [27],62%
same,Activity,[28],Active
same,Activity,[29],50%
same,Activity,Hepatitis B virus [30],inactive
same,Activity,HepG2,Active
same,Activity,[31],inactive
same,inhibition at 1510 µM,Hepatitis B virus [32],62%
same,MTT,[33],3.12 mg/mL
same,Activity,Hepatitis B virus [34],Active
